Measured values reported in the EternaBench riboswitch data.

Tested on: MS2 coat protein
Test: apparent Kd, MS2 coat protein; higher = weaker binding; RNA-MaP array; FMN 200 µM where present
Outline: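 In 100 mM Tris-HCl pH 7.5, 80 mM KCl, 4 mM MgCl2, BSA, DTT, yeast tRNA and Tween-20, SNAP-549-labelled MS2 coat protein was titrated from 0.7 or 1.5 nM, doubling to 3 µM, over designs transcribed by stalled E. coli RNA polymerase on Illumina sequencing-chip clusters. This was done first without ligand, then with ligand held constant. After green signal was normalised to red-channel RNA signal and control-cluster median Fmax, the apparent Kd was taken as the median of filtered per-cluster binding-curve fits.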

[1] = designed as: ON switch for flavin mononucleotide, no ligand
[2] = ligand present: flavin mononucleotide, designed as: ON switch for flavin mononucleotide
[3] = designed as: OFF switch for flavin mononucleotide, no ligand
[4] = ligand present: flavin mononucleotide, designed as: OFF switch for flavin mononucleotide

Sequence | apparent Kd [1] | apparent Kd [2] | apparent Kd [3] | apparent Kd [4]
GUAGCAUACCGAGGAUAUUCAUACCGUAAUCGGACAUGAGGAUCACCCAUGUGGCGAAAGCCUUGGGAGAAGGCGGAAUGCUAC | 630 nM | 27.6 nM | – | –
GUAGCAUACCGAGGAUAUUCAUACGGGAAACCGACAUGAGGAUCACCCAUGUGGCGAAAGCCUUGGGAGAAGGCGGAAUGCUAC | 691 nM | 24.8 nM | – | –
GUAGCAUGAUUAGGAUAUUCAGCGAGUAGAUUGACAUGAGGAUCACCCAUGUGGCGAAAGCCGAGGGAGAAGGGAUGAUGCUAC | 34.9 nM | 25 nM | – | –
GUAGCAUGCAGCGAGGAUAUUCAUAUUAAAACAUGAGGAUCACCCAUGUAGGCCAAAAGGCCUUGGGAGAAGGCGCACAUGCUAC | 777 nM | 43.2 nM | – | –
GUAGCAUUCUGAGGAUAUUCAUACCGGAAACGGACAUGAGGAUCACCCAUGUGGCGAAAGCCUUGGAAGAAGGCAGUAUGCUAC | 4.27 nM | 3.56 nM | – | –
GUAGCAUUCUGAGGAUAUUCAUACCGGAAACGGACAUGAGGAUCACCCAUGUGGCGAAAGCCUUGGGAGAAGGCAGUAUGCUAC | 740 nM | 27.4 nM | – | –
GUAGCAUUGAGAGGAUAUCCAUACCGGAAACGGACAUGAGGAUCACCCAUGUGGCGAAAGCCAUGGGAGAAGGCUCUAUGCUAC | 10.2 nM | 5.44 nM | – | –
GUAGCUAGUAAAGGAUAUUAGUGUGUGUAAUAUUGAGAAGGUUACAUGAGGAUCACCCAUGUGAUCAAUCACUGUUAAGGUUGC | – | – | 6.29 nM | 6.33 nM
GUAGCUAUCGGAGGAUAUCCAUACCGGAAACGGACAUGAGGAUCACCCAUGUGGCGAAAGCCUUGGGAGAAGGCCGAUAGCUAC | 5.06 nM | 3.36 nM | – | –
GUAGCUAUCGGAGGAUAUUCAUAGCCGAAAGGCACAUGAGGAUCACCCAUGUGCGGAAACGCUUGGGAGAAGGCCGAUAGCUAC | 25 nM | 15.1 nM | – | –
GUAGCUAUCGGAGGAUAUUCAUUAUACAUGAGGAUCACCCAUGUUAAAGUGGGAGAAGGCCGAUAGCUACAAGAGCGAAAGCUC | 35.8 nM | 8.13 nM | – | –
GUAGCUAUUAUUAUACAUGAGGAUCACCCAUGUUACAUGUGUAAGGAUAUUGAUGUUUUUAUUAUCAAGAAGGUACUAUGCUAC | 12.3 nM | 8.75 nM | – | –
GUAGCUUAUGAGAAGGCGAUCAUGAAACAUGAUCGAGGAUAUCAUGUAAACAUGAGGAUCACCCAUGUAUGGGUAUUAUGCUAC | 313 nM | 42.9 nM | – | –
GUAGGGUCAGGAUAUACGGGCGGAGGGAUGUAUUGUAGUUGGUAGAAGGGACAUGAGGAUCACCCAUGUAAGAA | – | – | 29.7 nM | 26.2 nM
GUAGUAUAAAGUUCAUAAUAUAGGAUAGAAGGUGAAAAUUUGACAUGAGGAUCACCCAUGUAAUUCAAGGAUAUGUAGUUACUC | 128 nM | 96.5 nM | – | –
GUAUAUAUUACAUGAGGAUCACCCAUGUCAGAACGGGUAAUCAGAAGGUACUAUUAGAGAAAGAGUAAGGAUAUGAUUAUAUAC | 329 nM | 33.9 nM | – | –
GUAUAUCACUAAGGAUAUCUGUAAUUUGUUGAAACAUGAGGAUCACCCAUGUUCAUGAAUUUAUAGGAGAAGGUAGAGAUAUAC | 4.24 nM | 4.15 nM | – | –
GUAUAUCACUCAGGAUAUCUGUAAUUUGUUGAAACAUGAGGAUCACCCAUGUUCAUGAAUUUAUAGGAGAAGGGAGAGAUAUAC | 4.58 nM | 4.69 nM | – | –
GUAUCAUAUGAGAAGGCGAUCAUGAAACAUGAUCGAGGAUAUCAUGAAAACAUGAGGAUCACCCAUGUAUGGGUAUUAAGGUAC | 65.6 nM | 41.7 nM | – | –
GUAUCGUGAGGAUAUCCAAUAUAUGACAUGAGGAUCACCCAUGUUUCCACUCGUACCUCCGGAGAAGGCACAGUUU | – | – | 32.2 nM | 27.9 nM
GUAUGUAACAAGGAUAUGCCCUCGAUACGAUUUGCAGAAGGUGUUACAUGAGGAUCACCCAUGUGGCCUUGCAU | – | – | 19.4 nM | 74.9 nM
GUAUUAAAGAUCCAUUUAUUCAACAUGAGGAUCACCCAUGUGCAGGAUAUCGUGUGUUUUAUAUUCGAGAAGGGCAAAUUCAUU | – | – | 44.6 nM | 104 nM
GUCAAGUGAGGAUAUGAUUGUACAACAGACUAACAUCUACAUCAGAAGGCACAUGAGGAUCACCCAUGUUUGUC | – | – | 17.7 nM | 15.8 nM
GUCACGUAAGGAUAUCAUUAGUUGGACAUGAGGAUCACCCAUGUGAGACUAACUCCGGCGUGAGAAGGUGCGUUAA | – | – | 13.4 nM | 16.7 nM
GUCAGCAAAUAAGGAUAUACAUCACUGCUUCGGCAGUGUAUUAAGAUCACAUGAGGAUCACCCAUGUAGAAGGUAUAAGCUGAU | – | – | 8.12 nM | 29.4 nM
GUCAGCUCGUGAGGAUAUACAACACUGCUACGGCAGUGUAUUAAGAUCACAUGAGGAUCACCCAUGUAGAAGGCACGAGCUGAU | – | – | 14 nM | 242 nM
GUCAGCUCGUGAGGAUAUACAACACUGCUUAGGCAGUGUAUUAAGAUCACAUGAGGAUCACCCAUGUAGAAGGCACGAGCUGAU | – | – | 13.6 nM | 222 nM

Sequence | apparent Kd [1] | apparent Kd [2] | apparent Kd [3] | apparent Kd [4]
GUCAGCUCGUGAGGAUAUACAACACUGCUUCGGCACUGUAUUAAGAUCACAUGAGGAUCACCCAUGUAGAAGGCACGAGCUGAU | – | – | 8.62 nM | 104 nM
GUCAGCUCGUGAGGAUAUACAACACUGCUUCGGCAGUGUACUAAGAUCACAUGAGGAUCACCCAUGUAGAAGGCACGAGCUGAU | – | – | 14.6 nM | 246 nM
GUCAGCUCGUGAGGAUAUACAACACUGCUUCGGCAGUGUAUGAAGAUCACAUGAGGAUCACCCAUGUAGAAGGCACGAGCUGAU | – | – | 9.93 nM | 176 nM
GUCAGCUCGUGAGGAUAUACAACACUGCUUCGGCAGUGUAUUAAAAUCACAUGAGGAUCACCCAUGUAGAAGGCACGAGCUGAU | – | – | 5.04 nM | 7.7 nM
GUCAGCUCGUGAGGAUAUACAACACUGCUUCGGCAGUGUAUUAAGACCACAUGAGGAUCACCCAUGUAGAAGGCACGAGCUGAU | – | – | 5.18 nM | 14.3 nM
GUCAGCUCGUGAGGAUAUACAACACUGCUUCGGCAGUGUAUUAAGAUCACAUGAGGAUCACCCAUGUAGAAGGCACGAGCUGCU | – | – | 12.9 nM | 276 nM
GUCAGCUCGUGAGGAUAUACAACACUGCUUCGGCAGUGUAUUAAGAUCACAUGAGGAUCACCCAUGUAGAAGGCACGAGGUGAU | – | – | 20.5 nM | 245 nM
GUCAGCUCGUGAGGAUAUACAACACUGCUUCGGCAGUGUAUUAAGAUCACAUGAGGAUCACCCAUGUAGAAGGCACGGGCUGAU | – | – | 14 nM | 323 nM
GUCAGCUCGUGAGGAUAUACAACACUGCUUCGGCAGUGUAUUAAGAUCACAUGAGGAUCACCCAUGUAGAAGGCGCGAGCUGAU | – | – | 13.3 nM | 243 nM
GUCAGCUCGUGAGGAUAUACAACACUGCUUCGGCAGUGUAUUAUGAUCACAUGAGGAUCACCCAUGUAGAAGGCACGAGCUGAU | – | – | 29.3 nM | 230 nM
GUCAGCUCGUGAGGAUAUACAACACUGCUUCGGCAGUGUUUUAAGAUCACAUGAGGAUCACCCAUGUAGAAGGCACGAGCUGAU | – | – | 6.29 nM | 44 nM
GUCAGCUCGUGAGGAUAUACACCACUGCUUCGGCAGUGUAUUAAGAUCACAUGAGGAUCACCCAUGUAGAAGGCACGAGCUGAU | – | – | 14.5 nM | 255 nM
GUCAGCUCGUGAGGAUAUACAUCACUGCUUCGGCAGUGUAUUAAGACAACAUGAGGAUCACCCAUGUAGAAGGCACGAGCUGAU | – | – | 16.9 nM | 20.4 nM
GUCAGCUCGUGAGGAUAUACAUGUGCUGGAGACAGCACUAUUAUGUUCACAUGAGGAUCACCCAUGUAGAAGGCACGAGCUGAU | – | – | 16.8 nM | 20.9 nM
GUCAGCUCGUGAGGAUAUACAUGUGCUGGAUACAGCACUAUUAUGUUCACAUGAGGAUCACCCAUGUAGAAGGCACGAGCUGAU | – | – | 16.2 nM | 21.7 nM
GUCAUCAAUGAAGGAUAUCUAUGUCCAACAUGAGGAUCACCCAUGUUGAGGAUUACCUAUGUGUAGGAGAAGGUCAAUAUAACU | 8.01 nM | 6.91 nM | – | –
GUCAUGUGAGGAUAUGUAUUGCGCAUGCCGAAAACAUGGCGGCAGAAGGCACAUGAGGAUCACCCAUGUGGGUU | – | – | 62.7 nM | 34.4 nM
GUCCUCCGUGCCCUUAACGCACAUGAGGAUCACCCAUGUAGGAGAAGGGCCCAACAAAUCAAAGGGCAGGAUAUCCAAAUCAUG | – | – | 75.1 nM | 18.9 nM
GUCCUCUCUGAGGAUAUUAUCCGGUCCGAUUGAUAAGAAGGCAGUACAUGAGGAUCACCCAUGUGGGUCGUCUG | – | – | 37.4 nM | 111 nM
GUCGGAAACGACAAAAGUAGCAUACGAGAAGGUUGAUCCAAGACAUGAGGAUCACCCAUGUAGUUAGAGGAUAUUGGAUGCUAC | 163 nM | 116 nM | – | –
GUCGGAAACGACAAAAGUAUGGAUCCAGAAGGCAUGAACAUGAGGAUCACCCAUGUCUAAAGAUAUGAGGAUAUGGAUCCAUAC | 6.66 nM | 4.44 nM | – | –
GUCGGAAACGACAAACGUAGCAUACGAGAAGGCUGAUCCACGACAUGAGGAUCACCCAUGUAGUUAGAGGAUAUUGGAUGCUAC | 54.7 nM | 11.3 nM | – | –
GUCGGAAACGACAAAGUAGCAUAGGAGGAUAUUCAUUAAAACAUGAGGAUCACCCAUGUAAAUUGGGAGAAGGCCUAUGCUACA | 17.8 nM | 5.26 nM | – | –
GUCGUGCGGCUUUGCUGUACGAGUACAUGAGGAUCACCCAUGUAGGAUAUGGUUCGUUUUGCGUGCCAGAAGGGCGUGCGUUGU | – | – | 25.5 nM | 24.8 nM
GUCGUGUGAGGAUAUGAUUAUUAGGCGGGAUUGCGACUGCUUCAGAAGGCACAUGAGGAUCACCCAUGUAUGAA | – | – | 11.4 nM | 39 nM
GUCGUGUGAGGAUAUGAUUUUUCGGCGGGAUUGCGACUGCUUCAGAAGGCACAUGAGGAUCACCCAUGUAUGUC | – | – | 10.7 nM | 25.5 nM
GUCGUGUUAGGAUAUGGCAACGGCUACGAAAGUAGUUGUUGUUAGAAGGAACAUGAGGAUCACCCAUGUAUGAC | – | – | 38 nM | 101 nM
